Laboratory results from paper PMC12855199 (Scientific Reports, 2025).

Key:
C. elegans N2 strain = experiment: In vitro nematocidal; set-up: species or system Caenorhabditis elegans
Procedure, shortened: (§1)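 C. elegans strains kept on NGM with E. coli. L1 obtained by bleaching and hatching eggs on unseeded NGM at 20 °C (~24 h). Thirty L1 per well, in triplicate, exposed in M9 to test compound at final 10–100,000 ng/mL with 0.5% DMSO, 72 h, 20 °C. Controls: DMSO, albendazole, ivermectin. Motility scored visually by inverted microscope; no movement = dead. EC50 by nonlinear regression; three independent replicates.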

C. elegans CB347 strain = experiment: In vitro nematocidal; set-up: species or system Caenorhabditis elegans
Procedure, shortened: as §1

C. elegans JD608 strain = experiment: In vitro nematocidal; settings: Caenorhabditis elegans, 72 h
Procedure, shortened: as §1

[1] = MTT cytotoxicity testing on HepG2; format: cell-based, human; settings: human, HepG2 cells
Procedure, shortened: (§2)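 Cells seeded at 20,000/well in MEM with 10% FBS, grown 24 h at 37 °C under 5% CO₂. Medium then replaced by test compound at final 10–100,000 ng/mL in MEM with 0.5% DMSO, 24 h. MTT added for 4 h; formazan dissolved in 4 mM HCl/0.1% NP-40 in isopropanol. Absorbance read at 590 nm, reference 620 nm. Viability relative to untreated; CC50 by nonlinear regression; three independent replicates.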

[2] = MTT cytotoxicity testing on Caco-2; format: cell-based, human; settings: human, Caco-2 cells
Procedure, shortened: as §2

[3] = test system: T. spiralis muscle-stage larvae (L1); experiment: In vitro nematocidal; set-up: species or system Trichinella spiralis
Procedure, shortened: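 Female ICR mice (8 weeks old) were infected orally with 100 larvae. Muscle larvae were recovered at day 60 by 0.7% pepsin/0.7% HCl digestion and kept in RPMI with 10% FCS and penicillin/streptomycin. Thirty larvae per well, in triplicate, with test compound at final 10–100,000 ng/mL and 0.5% DMSO, 72 h, 37 °C. Controls: DMSO, albendazole, ivermectin. EC50 by nonlinear regression; three independent replicates.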

HepG2 cells = experiment: MTT cytotoxicity testing on HepG2; format: cell-based, human; settings: HepG2, 24 h exposure, MTT; mean ± S.E.
Procedure, shortened: as §2

Caco-2 cells = experiment: MTT cytotoxicity testing on Caco-2; format: cell-based, human; settings: Caco-2, 24 h exposure, MTT; mean ± S.E.
Procedure, shortened: as §2

[4] = test system: T. spiralis muscle larvae; set-up: species or system Trichinella spiralis
Procedure, shortened: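 Muscle larvae were exposed to one concentration of test compound or to 0.5% DMSO. Extraction: cold methanol twice, then water, with freeze–thaw cycles and centrifugation at 4 °C; pooled extracts dried. Separation on C18 at 40 °C, 0.3 mL/min, formic acid water/acetonitrile gradient. Q-TOF ESI±, IDA with survey scan m/z 100–1000; pooled QCs. Processed in MS-DIAL and MetaboAnalyst; 3 biological × 2 technical replicates.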

[5] = no reference given; cited from earlier work
[6] = T. spiralis metabolite, quercetin at EC50 vs DMSO
[7] = T. spiralis, quercetin at EC50 vs DMSO control

Which results are given for `CCCSc1ccc2nc(NC(=O)OC)[nH]c2c1` [ABZ, albendazole, reference compound]?
EC50 (C. elegans N2 strain; Caenorhabditis elegans, 72 h): 672 ± 73 µM; EC50 (C. elegans CB347 strain; Caenorhabditis elegans, 72 h): > 1000 µM; EC50 (C. elegans JD608 strain): 788 ± 22.6 µM; CC50 at 24 h [1]: > 1000 µM; CC50 at 24 h [2]: > 1000 µM; EC50 ([3]; Trichinella spiralis, 72 h): 129 ± 34.1 µM

Which results are given for `O=c1cc(-c2ccc(O)cc2)oc2cc(O)cc(O)c12` [Apigenin, apigenin]?
EC50 (C. elegans N2 strain; Caenorhabditis elegans, 72 h): 218 ± 11.2 µM; EC50 (C. elegans CB347 strain; Caenorhabditis elegans, 72 h): 55.8 ± 4.89 µM; EC50 (C. elegans JD608 strain): 51.3 ± 1.46 µM; CC50 at 24 h [1]: 53.3 ± 4.52 µM; CC50 at 24 h [2]: > 1000 µM; EC50 ([3]; Trichinella spiralis, 72 h): > 1000 µM

For `COc1ccc([C@@H]2CC(=O)c3c(O)cc(O)cc3O2)cc1O` [Hesperetin, hesperetin], which EC50 (C. elegans N2 strain; Caenorhabditis elegans, 72 h) is on record?
The EC50 was 283 ± 23.9 µM.

What about the EC50 (C. elegans CB347 strain; Caenorhabditis elegans, 72 h) of the same molecule?
The EC50 was greater than 1000 µM.

What about the EC50 (C. elegans JD608 strain) of the same molecule?
The EC50 was 51.7 ± 2.92 µM.

What about the CC50 at 24 h [1] of the same molecule?
The CC50 at 24 h was greater than 1000 µM.

What about the CC50 at 24 h [2] of the same molecule?
The CC50 at 24 h was 56.3 ± 6.18 µM.

What does the source list for `CC[C@H](C)[C@H]1O[C@]2(CC[C@@H]1C)C[C@@H]1C[C@@H](C/C=C(\C)[C@@H](O[C@H]3C[C@H](OC)[C@@H](O[C@H]4C[C@H](OC)[C@@H](O)[C@H](C)O4)[C@H](C)O3)[C@@H](C)/C=C/C=C3\CO[C@@H]4[C@H](O)C(C)=C[C@@H](C(=O)O1)[C@]34O)O2` [IVM, ivermectin, reference compound]?
EC50 (C. elegans N2 strain; C. elegans N2 (wild type), L1, 72 h at 20 °C, motility, mean ± S.E.): 17.7 ± 1.85 µM; EC50 (C. elegans CB347 strain; C. elegans CB347 (albendazole-resistant), L1, 72 h at 20 °C, motility, mean ± S.E.): 15.4 ± 6.07 µM; CC50 (HepG2 cells): 14.9 ± 1.39 µM; CC50 (Caco-2 cells): 20 ± 5.28 µM; EC50 ([3]; T. spiralis muscle-stage larvae, 72 h at 37 °C, motility, mean ± S.E.): 107 ± 7.89 µM

With `C[C@@H]1O[C@@H](O[C@H]2[C@H](Oc3cc(O)c4c(c3)O[C@H](c3ccc(O)cc3)CC4=O)O[C@H](CO)[C@@H](O)[C@@H]2O)[C@H](O)[C@H](O)[C@H]1O` [Naringin, naringin] as the molecule, how does the EC50 (C. elegans N2 strain; Caenorhabditis elegans, 72 h) read?
The EC50 was greater than 1000 µM.

What about the EC50 (C. elegans CB347 strain; Caenorhabditis elegans, 72 h) of the same molecule?
The EC50 was greater than 1000 µM.

And the EC50 (C. elegans JD608 strain)?
The EC50 was greater than 1000 µM.

And the CC50 at 24 h [1]?
The CC50 at 24 h was greater than 1000 µM.

What about the CC50 at 24 h [2] of the same molecule?
The CC50 at 24 h was 249 ± 65.3 µM.

With `O=c1c(O)c(-c2ccc(O)c(O)c2)oc2cc(O)cc(O)c12` [Quercetin, quercetin] as the molecule, how does the EC50 (C. elegans N2 strain; Caenorhabditis elegans, 72 h) read?
The EC50 was 80.5 ± 20.3 µM.

And the EC50 (C. elegans CB347 strain; Caenorhabditis elegans, 72 h)?
The EC50 was 76.2 ± 7.4 µM.

And the EC50 (C. elegans JD608 strain)?
The EC50 was 45.3 ± 4.92 µM.

And the CC50 at 24 h [1]?
Its CC50 at 24 h is greater than 1000 µM.

And the CC50 at 24 h [2]?
Its CC50 at 24 h is greater than 1000 µM.

What about the EC50 ([3]; Trichinella spiralis, 72 h) of the same molecule?
The EC50 was 147 ± 28.2 µM.

What about the “Log2 (FC) 1-Heptadecanoyl-sn-glycero-3-phosphocholine” value [4, 6] of the same molecule?
Its value is -1.6835.

And the “Log2 (FC) 3-Phosphoglyceric Acid” value [4, 6]?
Its value is -1.0514.

And the “Log2 (FC) 7alpha-Hydroxy-4-cholesten-3-one” value [4, 6]?
Its value is 2.1364.

And the “Log2 (FC) Arachidonic acid” value [4, 6]?
Its value is -1.1472.

What about the “Log2 (FC) Coenzyme q6” value [4, 6] of the same molecule?
Its value is 1.8385.

What about the “Log2 (FC) Deoxyguanosine” value [4, 6] of the same molecule?
Its value is -2.4539.

What about the “Log2 (FC) Inosine” value [4, 6] of the same molecule?
The value was -2.6373.

What about the “Log2 (FC) LacCer(d18:1/16:0)” value [4, 6] of the same molecule?
Its value is 2.6728.

What about the “Log2 (FC) Lignoceric acid” value [4, 6] of the same molecule?
Its value is 4.0956.

What about the “Log2 (FC) Linoleic acid” value [4, 6] of the same molecule?
Its value is 2.1922.

What about the “Log2 (FC) Linolenic acid” value [4, 6] of the same molecule?
The value was 2.7081.

And the “Log2 (FC) LysoPC(0:0/18:0)” value [4, 6]?
The value was -1.4886.

What about the “Log2 (FC) LysoPE(0:0/16:0)” value [4, 6] of the same molecule?
The value was -1.8636.

And the “Log2 (FC) LysoPE(0:0/18:2(9Z,12Z))” value [4, 6]?
Its value is -1.4991.

And the “Log2 (FC) Menaquinone 4” value [4, 6]?
The value was 2.2163.

And the “Log2 (FC) N-Acetyl-D-Galactosamine” value [4, 6]?
Its value is 4.5233.

And the “Log2 (FC) PC(P-18:1(9Z)/P-16:0)” value [4, 6]?
The value was 2.1307.

What about the “Log2 (FC) Phosphatidylethanolamine” value [4, 6] of the same molecule?
The value was -1.0876.

What about the “Log2 (FC) Tetradecanoylcarnitine” value [4, 6] of the same molecule?
The value was -2.0664.

What about the “Log2 (FC) Vitamin K1” value [4, 6] of the same molecule?
The value was 1.8127.

What about the Down-regulated features [4, 7] of the same molecule?
Its Down-regulated features is 68.

And the Up-regulated features [4, 7]?
The Up-regulated features was “Around 204”.

What about the Oral bioavailability [5] of the same molecule?
The Oral bioavailability was less than 5%.

What does the source list for `COc1ccc(-c2cc(=O)c3c(OC)c(OC)c(OC)c(OC)c3o2)cc1` [Tangeretin, tangeretin]?
EC50 (C. elegans N2 strain; Caenorhabditis elegans, 72 h): > 1000 µM; EC50 (C. elegans CB347 strain; Caenorhabditis elegans, 72 h): > 1000 µM; EC50 (C. elegans JD608 strain): 43.1 ± 11.2 µM; CC50 at 24 h [1]: 251 ± 35 µM; CC50 at 24 h [2]: 531 ± 70.3 µM
